What was measured:
Type in all cases: functional
CCRF-CEM = experiment: Inhibitory activity against CCRF-CEM(human leukemic lymphoblastic) cells in culture.; conditions: read-out: ID50 (the source's name)
Method in brief: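 Human leukemic lymphoblastic CCRF-CEM cells grown in culture with continuous drug exposure for 48 h; growth inhibition measured.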

Mus musculus [1] = experiment: In vivo growth inhibitory activity was measured against murine P388 leukemia cells as Percent increase in life span at the dose of 4.0 mg/kg/day
Method in brief: (§1)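 Murine P388 leukemia model: 10⁶ tumor cells inoculated ip on day 0. Compound given ip once daily on days 1-4 at the stated dose. Activity was expressed as percent increase in life span relative to untreated controls.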

Mus musculus [2] = experiment: In vivo growth inhibitory activity was measured against murine P388 leukemia cells as Percent increase in life span at the dose of 40.0 mg/kg/day; method in brief: as §1
Mus musculus [3] = experiment: In vivo growth inhibitory activity was measured against murine P388 leukemia cells as Percent increase in life span at the dose of 50.0 mg/kg/day; method in brief: as §1
Mus musculus [4] = experiment: In vivo growth inhibitory activity was measured against murine P388 leukemia cells as Percent increase in life span at the dose of 20.0 mg/kg/day; method in brief: as §1
Mus musculus [5] = experiment: In vivo growth inhibitory activity was measured against murine P388 leukemia cells as percent increase in life span at the dose of 40.0 mg/kg/day; method in brief: as §1
Mus musculus [6] = experiment: In vivo growth inhibitory activity was measured against murine P388 leukemia cells as Percent increase in life span at the dose of 2.0 mg/kg/day; method in brief: as §1
Mus musculus [7] = experiment: In vivo growth inhibitory activity was measured against murine P388 leukemia cells as Percent increase in life span at the dose of 80.0 mg/kg/day; method in brief: as §1

Structure (SMILES)	IC50 (CCRF-CEM) [µM]	other results
COc1cccc2c1C(=O)c1c(O)c3c(c(O)c1C2=O)C=C(C(C)=O)C[C@@H]3OC1CC(NC(=O)C(F)(F)C(F)(F)F)C(O)C(C)O1 (stereo partly drawn)	0.5	–
CCCCC(=O)OCC(=O)C1=Cc2c(O)c3c(c(O)c2[C@@H](OC2CC(NC(=O)C(F)(F)C(F)(F)C(F)(F)F)C(O)C(C)O2)C1)C(=O)c1c(OC)cccc1C3=O (stereo partly drawn)	2.31	–
COc1cccc2c1C(=O)c1c(O)c3c(c(O)c1C2=O)C[C@@](O)(C(=O)CO)C[C@@H]3O[C@H]1C[C@H](N)[C@H](O)[C@H](C)O1 [DOXORUBICIN]	0.066	ILS at 4 mg/kg/day (Mus musculus [1]): 132%
COc1cccc2c1C(=O)c1c(O)c3c(c(O)c1C2=O)C=C(C(C)=O)C[C@@H]3OC1CC(NC(=O)C(F)(F)F)C(O)C(C)O1 (stereo partly drawn)	–	ILS at 40 mg/kg/day (Mus musculus [2]): 45%
CCCCC(=O)OCC(=O)[C@]1(O)Cc2c(O)c3c(c(O)c2[C@@H](OC2CC(NC(=O)C(F)(F)F)C(O)C(C)O2)C1)C(=O)c1c(OC)cccc1C3=O (stereo partly drawn)	0.24	ILS at 40 mg/kg/day (Mus musculus [2]): 429%
CCCCC(=O)OCC(=O)[C@]1(O)Cc2c(O)c3c(c(O)c2[C@@H](OC2CC(NC(=O)C(F)(F)C(F)(F)C(F)(F)F)C(O)C(C)O2)C1)C(=O)c1c(OC)cccc1C3=O (stereo partly drawn)	> 1.14	ILS at 50 mg/kg/day (Mus musculus [3]): 0%
CCCCC(=O)OCC(=O)[C@]1(O)Cc2c(O)c3c(c(O)c2[C@@H](OC2CC(NC(=O)C(F)(F)C(F)(F)F)C(O)C(C)O2)C1)C(=O)c1c(OC)cccc1C3=O (stereo partly drawn)	1.18	ILS at 50 mg/kg/day (Mus musculus [3]): 0%
COc1cccc2c1C(=O)c1c(O)c3c(c(O)c1C2=O)C[C@@](O)(C(=O)CO)C[C@@H]3OC1CC(NC(=O)C(F)(F)F)C(O)C(C)O1 (stereo partly drawn)	0.23	ILS at 20 mg/kg/day (Mus musculus [4]): 481%
COc1cccc2c1C(=O)c1c(O)c3c(c(O)c1C2=O)C[C@@](O)(C(=O)CO)C[C@@H]3OC1CC(NC(=O)C(F)(F)C(F)(F)F)C(O)C(C)O1 (stereo partly drawn)	0.41	ILS at 50 mg/kg/day (Mus musculus [3]): 372%
COc1cccc2c1C(=O)c1c(O)c3c(c(O)c1C2=O)C=C(C(=O)CO)C[C@@H]3OC1CC(NC(=O)C(F)(F)C(F)(F)F)C(O)C(C)O1 (stereo partly drawn)	8.41	–
COc1cccc2c1C(=O)c1c(O)c3c(c(O)c1C2=O)C=C(C(C)=O)C[C@@H]3OC1CC(NC(=O)C(F)(F)C(F)(F)C(F)(F)F)C(O)C(C)O1 (stereo partly drawn)	> 13.8	–
COc1cccc2c1C(=O)c1c(O)c3c(c(O)c1C2=O)C[C@@](O)(C(C)=O)C[C@@H]3OC1CC(NC(=O)C(F)(F)C(F)(F)C(F)(F)F)C(O)C(C)O1 (stereo partly drawn)	> 1.35	ILS at 40 mg/kg/day (Mus musculus [2]): 45%
CCCCC(=O)OCC(=O)C1=Cc2c(O)c3c(c(O)c2[C@@H](OC2CC(NC(=O)C(F)(F)C(F)(F)F)C(O)C(C)O2)C1)C(=O)c1c(OC)cccc1C3=O (stereo partly drawn)	0.56	–
COc1cccc2c1C(=O)c1c(O)c3c(c(O)c1C2=O)C=C(C(=O)CO)C[C@@H]3OC1CC(NC(=O)C(F)(F)F)C(O)C(C)O1 (stereo partly drawn)	5.79	ILS at 40 mg/kg/day (Mus musculus [5]): 63%
COc1cccc2c1C(=O)c1c(O)c3c(c(O)c1C2=O)C=C(C(=O)CO)C[C@@H]3OC1CC(NC(=O)C(F)(F)C(F)(F)C(F)(F)F)C(O)C(C)O1 (stereo partly drawn)	7.3	–
COc1cccc2c1C(=O)c1c(O)c3c(c(O)c1C2=O)C[C@@](O)(C(C)=O)C[C@@H]3OC1CC(NC(=O)C(F)(F)C(F)(F)F)C(O)C(C)O1 (stereo partly drawn)	1.01	ILS at 50 mg/kg/day (Mus musculus [3]): 27%
CCCCC(=O)OCC(=O)C1=Cc2c(O)c3c(c(O)c2[C@@H](OC2CC(NC(=O)C(F)(F)F)C(O)C(C)O2)C1)C(=O)c1c(OC)cccc1C3=O (stereo partly drawn)	1.19	ILS at 40 mg/kg/day (Mus musculus [2]): 27%
COc1cccc2c1C(=O)c1c(O)c3c(c(O)c1C2=O)C[C@@](O)(C(=O)CO)C[C@@H]3OC1CC(NC(=O)C(F)(F)C(F)(F)C(F)(F)F)C(O)C(C)O1 (stereo partly drawn)	1.49	ILS at 50 mg/kg/day (Mus musculus [3]): 54%
COc1cccc2c1C(=O)c1c(O)c3c(c(O)c1C2=O)C[C@@](O)(C(C)=O)C[C@@H]3O[C@H]1C[C@H](N)[C@H](O)[C@H](C)O1 [DAUNORUBICIN]	0.04	ILS at 2 mg/kg/day (Mus musculus [6]): 91%
COc1cccc2c1C(=O)c1c(O)c3c(c(O)c1C2=O)C[C@@](O)(C(C)=O)C[C@@H]3OC1CC(NC(=O)C(F)(F)F)C(O)C(C)O1 (stereo partly drawn)	0.27	ILS at 80 mg/kg/day (Mus musculus [7]): 83%

From ChEMBL document CHEMBL1122143, “Adriamycin analogues. Preparation and biological evaluation of some N-perfluoroacyl analogues of daunorubicin, adriamycin, and N-(trifluoroacetyl)adriamycin 14-valerate and their 9,10-anhydro derivatives” (1982)
